Test results taken from ChEMBL document CHEMBL2440012, “Design, synthesis and anticonvulsant properties of new N-Mannich bases derived from 3-phenylpyrrolidine-2,5-diones” (Bioorg Med Chem, 2013).
Active and inactive are the calls of the source. The rule behind the calls is not given here.

Tests used:
Rattus norvegicus [1] = test: Anticonvulsant activity in albino Sprague-Dawley rat assessed as protection against maximal electroshock-induced seizures at 30 mg/kg, po measured after 0.25 hr; type: functional
Procedure, shortened: (§1)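 Male Sprague-Dawley rats, four per group, dosed p.o. at 30 mg/kg in 0.5% methylcellulose/water suspension; MES test at 0.25, 0.5, 1, 2 and 4 h, motor impairment examined in parallel; number of rats out of four protected.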

Rattus norvegicus [2] = test: Anticonvulsant activity in albino Sprague-Dawley rat assessed as protection against maximal electroshock-induced seizures at 30 mg/kg, po measured after 2 hrs; type: functional; procedure, shortened: as §1
Mus musculus [3] = test: Neurotoxicity in ip dosed albino CF1 mouse assessed as minimum motor impairment in half or more animals measured after 0.5 hrs by rotorod test; type: toxicity, organism-based; conditions: in vivo
Procedure, shortened: (§2)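 Male CF-1 mice given ip suspension in 0.5% methylcellulose/water at 30, 100 and 300 mg/kg; MES, scPTZ (pentylenetetrazole 85 mg/kg sc, CD97 dose for clonic seizures ≥5 s) and rotarod (inability to hold balance 1 min in each of three trials) assessed at 0.5 and 4 h; value is minimum dose active in half or more animals.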

Rattus norvegicus [4] = test: Anticonvulsant activity in albino rat assessed as protection against pilocarpine-induced status epilepticus at 400 mg/kg, ip measured 0.5 hrs post first stage 3 seizure; type: functional, organism-based; set-up: dose 400 mg/kg
Procedure, shortened: (§3)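 Male Sprague-Dawley rats (150–180 g) dosed ip, followed by challenge dose of pilocarpine; compound given relative to first stage III seizure (time zero or 0.5 h); outcome scored as protection or no protection, plus body-weight change 24 h after first stage III seizure.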

Rattus norvegicus [5] = test: Anticonvulsant activity in albino Sprague-Dawley rat assessed as protection against maximal electroshock-induced seizures at 30 mg/kg, po measured after 1 hr; type: functional; procedure, shortened: as §1
Mus musculus [6] = test: Anticonvulsant activity in ip dosed albino CF1 mouse assessed as protection against subcutaneous pentylenetetrazole-induced convulsion in half or more animals measured after 4 hrs; type: functional; conditions: albino CF1, 4 h, read-out: MED; procedure, shortened: as §2
Rattus norvegicus [7] = test: Anticonvulsant activity in albino Sprague-Dawley rat assessed as protection against maximal electroshock-induced seizures at 30 mg/kg, po measured after 4 hrs; type: functional; procedure, shortened: as §1
Mus musculus [8] = test: Anticonvulsant activity in albino CF1 mouse assessed as protection against maximal electroshock-induced seizures at 300 mg/kg, ip measured after 4 hrs; type: functional, organism-based; set-up: dose 300 mg/kg; procedure, shortened: as §2
Rattus norvegicus [9] = test: Anticonvulsant activity in ip dosed albino rat assessed as protection against pilocarpine-induced status epilepticus measured 0.5 hrs post first stage 3 seizure; type: functional; procedure, shortened: as §3
Mus musculus [10] = test: Anticonvulsant activity against 6 Hz psychomotor seizure in ip dosed albino CF1 mouse by minimal clonic seizure test; type: functional
Mus musculus [11] = test: Anticonvulsant activity in albino CF1 mouse assessed as assessed as protection against 6 Hz psychomotor seizure at 100 mg/kg, ip after 1 hr by minimal clonic seizure test; type: functional; conditions: route intraperitoneal
Procedure, shortened: (§4)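 Male CF-1 mice, groups of four, dosed ip in 0.5% methylcellulose/water suspension, then challenged by 6-Hz corneal stimulation at 32 mA (0.2 ms pulses, 3 s, constant current) at 0.25, 0.5, 1, 2 or 4 h; count of mice out of four protected from stunned posture/clonic seizure.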

Mus musculus [12] = test: Anticonvulsant activity in albino CF1 mouse assessed as assessed as protection against 6 Hz psychomotor seizure at 100 mg/kg, ip after 0.5 hr by minimal clonic seizure test; type: functional; conditions: route intraperitoneal; procedure, shortened: as §4
Mus musculus [13] = test: Neurotoxicity in albino CF1 mouse assessed as minimum motor impairment at 300 mg/kg, ip measured after 4 hrs by rotorod test; type: toxicity, organism-based; set-up: dose 300 mg/kg, route intraperitoneal; conditions: in vivo; procedure, shortened: as §2
Cytochrome P450 3A4 [14] = target: T1, Cytochrome P450 3A4 (Homo sapiens, UniProt P08684); test: Inhibition of CYP3A4 (unknown origin) using 200 uM testosterone as substrate assessed as formation of 6-beta-OH-testosterone relative to control; type: ADME
T1 sequence (P08684 whole entry): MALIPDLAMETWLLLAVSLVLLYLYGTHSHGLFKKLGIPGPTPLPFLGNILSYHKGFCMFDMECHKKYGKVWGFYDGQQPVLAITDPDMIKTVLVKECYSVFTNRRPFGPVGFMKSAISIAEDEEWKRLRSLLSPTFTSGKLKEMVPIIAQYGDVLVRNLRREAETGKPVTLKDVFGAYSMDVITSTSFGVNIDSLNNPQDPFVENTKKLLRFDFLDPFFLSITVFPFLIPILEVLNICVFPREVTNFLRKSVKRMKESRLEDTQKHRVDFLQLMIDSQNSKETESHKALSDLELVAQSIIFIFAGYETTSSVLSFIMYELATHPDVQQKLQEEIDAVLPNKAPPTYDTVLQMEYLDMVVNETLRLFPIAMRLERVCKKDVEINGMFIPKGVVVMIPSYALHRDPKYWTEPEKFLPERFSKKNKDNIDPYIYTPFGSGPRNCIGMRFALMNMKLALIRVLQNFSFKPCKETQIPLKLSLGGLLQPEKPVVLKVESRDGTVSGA

Mus musculus [15] = test: Anticonvulsant activity in ip dosed albino CF1 mouse assessed as protection against subcutaneous pentylenetetrazole-induced convulsion in half or more animals measured after 0.5 hr; type: functional; conditions: albino CF1, 0.5 h, read-out: MED; procedure, shortened: as §2
Mus musculus [16] = test: Anticonvulsant activity in ip dosed albino CF1 mouse assessed as protection against maximal electroshock-induced seizures in half or more animals measured after 0.5 hr; type: functional; conditions: read-out: MED; procedure, shortened: as §2
Mus musculus [17] = test: Anticonvulsant activity in albino CF1 mouse assessed as assessed as protection against 6 Hz psychomotor seizure at 100 mg/kg, ip after 2 hrs by minimal clonic seizure test; type: functional; conditions: route intraperitoneal; procedure, shortened: as §4
Rattus norvegicus [18] = test: Anticonvulsant activity in albino Sprague-Dawley rat assessed as protection against maximal electroshock-induced seizures at 30 mg/kg, po measured after 0.5 hr; type: functional; procedure, shortened: as §1
Mus musculus [19] = test: Protection index, ratio of TD50 for neurotoxicity in ip dosed albino CF1 mouse by rotorod test to ED50 for anticonvulsant activity in ip dosed albino CF1 mouse by 6 Hz psychomotor seizure test; type: functional
Mus musculus [20] = test: Anticonvulsant activity in albino CF1 mouse assessed as assessed as protection against 6 Hz psychomotor seizure at 100 mg/kg, ip after 4 hrs by minimal clonic seizure test; type: functional; conditions: route intraperitoneal; procedure, shortened: as §4
Mus musculus [21] = test: Anticonvulsant activity against 6 Hz psychomotor seizure in ip dosed albino CF1 mouse assessed as time to peak effect by minimal clonic seizure test; type: functional
Mus musculus [22] = test: Anticonvulsant activity in albino CF1 mouse assessed as assessed as protection against 6 Hz psychomotor seizure at 100 mg/kg, ip after 0.25 hr by minimal clonic seizure test; type: functional; conditions: route intraperitoneal; procedure, shortened: as §4
Cytochrome P450 3A4 [23] = target: T1, Cytochrome P450 3A4; test: Inhibition of CYP3A4 (unknown origin) using 50 uM testosterone as substrate assessed as formation of 6-beta-OH-testosterone relative to control; type: ADME
Mus musculus [24] = test: Neurotoxicity in ip dosed albino CF1 mouse assessed as time to peak effect by rotorod test; type: toxicity, organism-based; conditions: in vivo
[25] = Neurotoxicity in ip dosed albino CF1 mouse by rotorod test; type: toxicity, organism-based; conditions: in vivo

With `O=C1CC(c2ccccc2)C(=O)N1CN1CCOCC1` (racemic) the Activity (Rattus norvegicus [1]) was “inactive”, the Activity (Rattus norvegicus [2]) was “inactive” and the MED (Mus musculus [3]) was 300 mg/kg. For the same compound, the Activity (Rattus norvegicus [4]) was “Active”, the Activity (Rattus norvegicus [5]) was “inactive” and the minimal effective dose (Mus musculus [6]) was 300 mg/kg. The Activity (Rattus norvegicus [7]) was “inactive”, the Activity (Mus musculus [8]) was “inactive” and the ED50 (Rattus norvegicus [9]) was 342 mg/kg. The ED50 (Mus musculus [10]) was 77.2 mg/kg, the Activity (Mus musculus [11]) was 25% and the Activity (Mus musculus [12]) was 0%. The Activity (Mus musculus [13]) was “Non-toxic”, the “inhibition (INH)” value (Cytochrome P450 3A4 [14]) was 19% and the minimal effective dose (Mus musculus [15]) was 300 mg/kg. For the same compound, the minimal effective dose (Mus musculus [16]) was 100 mg/kg, the Activity (Mus musculus [17]) was 0% and the Activity (Rattus norvegicus [18]) was “inactive”. The “Ratio TD50/ED50” value (Mus musculus [19]) was 3.79, the Activity (Mus musculus [20]) was 0% and the Time (Mus musculus [21]) was 0.25 h. The Activity (Mus musculus [22]) was 75%, the “inhibition (INH)” value (Cytochrome P450 3A4 [23]) was 17% and the Time (Mus musculus [24]) was 0.25 h. The TD50 [25] was 293 mg/kg.
